The source made the active and inactive calls. No cut-off for these calls is given here.
Columns and labels:
Genome polyprotein [1] = target: Genome polyprotein (dengue virus type 2, UniProt P29990); test: Inhibition Dengue serotype-2 NS3B/NS3 protease using 7-amino-4-methylcoumarin as substrate by fluorescence assay
Genome polyprotein [2] = target: Genome polyprotein (West Nile virus, UniProt P06935); test: Inhibition West Nile virus NS3B/NS3 protease using 7-amino-4-methylcoumarin as substrate by fluorescence assay
Genome polyprotein (West Nile virus, UniProt P06935), sequence (P06935 1371-1501 limits assumed): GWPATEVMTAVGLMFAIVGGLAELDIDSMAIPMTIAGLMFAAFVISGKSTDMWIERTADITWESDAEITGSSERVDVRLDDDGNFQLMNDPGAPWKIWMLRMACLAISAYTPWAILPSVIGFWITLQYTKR
Genome polyprotein (West Nile virus, UniProt P06935), sequence (P06935 1502-2120 limits assumed): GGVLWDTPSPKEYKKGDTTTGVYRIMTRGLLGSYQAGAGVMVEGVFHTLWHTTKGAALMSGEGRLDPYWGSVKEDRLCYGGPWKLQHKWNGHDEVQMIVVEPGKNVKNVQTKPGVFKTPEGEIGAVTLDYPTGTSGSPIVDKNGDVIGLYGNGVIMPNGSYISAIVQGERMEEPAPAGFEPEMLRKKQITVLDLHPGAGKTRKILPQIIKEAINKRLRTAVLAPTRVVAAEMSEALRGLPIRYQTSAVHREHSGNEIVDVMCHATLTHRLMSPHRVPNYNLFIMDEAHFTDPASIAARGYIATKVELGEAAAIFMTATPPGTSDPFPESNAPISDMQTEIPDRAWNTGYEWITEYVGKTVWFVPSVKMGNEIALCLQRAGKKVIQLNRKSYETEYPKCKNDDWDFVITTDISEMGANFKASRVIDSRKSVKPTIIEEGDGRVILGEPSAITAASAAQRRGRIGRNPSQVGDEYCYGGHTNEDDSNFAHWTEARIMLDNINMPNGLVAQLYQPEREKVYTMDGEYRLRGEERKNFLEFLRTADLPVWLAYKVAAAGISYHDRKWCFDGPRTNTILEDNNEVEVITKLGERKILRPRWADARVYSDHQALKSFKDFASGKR

Nonstructural protein 3 = Nonstructural protein 3 (Zika virus, UniProt A0A024AXB9); test: Inhibition Zika virus NS2B (47 to 95 residues)/NS3 (1 to 170 residues) protease expressed in Escherichia coli BL21 using 7-amino-4-methylcoumarin as substrate by fluorescence assay
Nonstructural protein 3, sequence (A0A024AXB9 whole entry, the tested form may be a part): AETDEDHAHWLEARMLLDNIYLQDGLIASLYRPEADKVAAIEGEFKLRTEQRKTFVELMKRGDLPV
Method in brief: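 Single-chain NS2B(47–95)–Gly4-Ser-Gly4–NS3(1–170) enzyme at 1 nM in 20 mM HEPES pH 7.3 with 0.05% Triton X-100. Compound (1 nM–10 µM, triplicate) is preincubated 10 min before adding Bz-Nle-Lys-Lys-Arg-AMC at 20 µM. Fluorescence (Ex 360/Em 460 nm) is read every 30 s. IC50 comes from dose-response fitting of initial velocities, 3 independent experiments with SD.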

Zika virus [3] = test: Antiviral activity against Zika virus infected in human U87 cells assessed as reduction in infectious virus in supernatant by measuring infection of Vero cells preincubated with viral infected […] cells for 48 hrs and measured following infection of supernatants with Vero cells for 7 days by microscopy; format: functional; conditions: U-87 MG
Method in brief: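 U87 cells (2×10^4/well, DMEM with 2% FBS monolayer) infected with ZIKV FLR strain (passage-3 stock) at MOI 0.01 for 1 h, then washed. Compound added in triplicate for 48 h at 37 °C. Supernatant half-log dilutions are titrated on Vero cells in quadruplicate for 7 days, with CPE read by microscopy plus MTT. EC68 is the half-log TCID50 reduction versus control; ≥2 independent experiments.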

Zika virus [4] = test: Antiviral activity against Zika virus infected in human U87 cells assessed as inhibition of viral replication at 10 uM; format: functional, organism-based
U-87 MG = test: Cytotoxicity against human U87 cells assessed as inhibition of proliferation at 10 uM by MTT assay; format: cell-based; conditions: u-87mg atcc
Vero = test: Cytotoxicity against African green monkey Vero cells assessed as inhibition of proliferation at 10 uM by MTT assay; format: cell-based; conditions: chlorocebus sabaeus
Zika virus [5] = test: Antiviral activity against Zika Serotype 2 infected mouse model assessed as inhibition of viral load in plasma at 30 mg/kg treated for 3 days; format: functional; conditions: 72 h, time 3 day
Zika virus [6] = test: Antiviral activity against Zika Serotype 2 infected mouse model assessed as inhibition of viral load in brain at 30 mg/kg treated for 3 days; format: functional; conditions: 72 h, time 3 day

Genome polyprotein (dengue virus type 2, UniProt P29990), sequence (P29990 1346-1475 limits assumed): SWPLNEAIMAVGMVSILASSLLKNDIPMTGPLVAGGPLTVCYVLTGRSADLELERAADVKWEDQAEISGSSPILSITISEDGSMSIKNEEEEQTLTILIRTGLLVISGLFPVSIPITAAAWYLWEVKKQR
Genome polyprotein (dengue virus type 2, UniProt P29990), sequence (P29990 1476-2093 limits assumed): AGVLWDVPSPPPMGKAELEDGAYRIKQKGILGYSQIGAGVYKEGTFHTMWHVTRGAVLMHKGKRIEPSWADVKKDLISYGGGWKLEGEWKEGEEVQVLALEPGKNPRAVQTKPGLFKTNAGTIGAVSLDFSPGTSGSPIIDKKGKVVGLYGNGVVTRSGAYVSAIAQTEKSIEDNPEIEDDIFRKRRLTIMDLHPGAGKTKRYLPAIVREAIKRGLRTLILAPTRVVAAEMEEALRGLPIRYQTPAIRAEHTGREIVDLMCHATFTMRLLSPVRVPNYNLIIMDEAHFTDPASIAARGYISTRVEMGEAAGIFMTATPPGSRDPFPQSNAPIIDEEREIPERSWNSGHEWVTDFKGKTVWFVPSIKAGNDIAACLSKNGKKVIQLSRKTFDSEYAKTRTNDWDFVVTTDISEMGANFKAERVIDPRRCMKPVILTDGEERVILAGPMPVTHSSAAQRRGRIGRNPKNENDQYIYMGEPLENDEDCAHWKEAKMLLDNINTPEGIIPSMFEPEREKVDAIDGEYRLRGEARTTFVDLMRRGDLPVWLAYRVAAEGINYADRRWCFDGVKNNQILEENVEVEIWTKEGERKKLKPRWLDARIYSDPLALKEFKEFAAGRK

Row | Structure (SMILES) | IC50 (Genome polyprotein [1]) | IC50 (Genome polyprotein [2]) | IC50 (Nonstructural protein 3) | EC68 (Zika virus [3]) | inhibition (Zika virus [4]) | Activity (U-87 MG) | Activity (Vero) | inhibition in vivo at 30 mg/kg (Zika virus [5]) | inhibition in vivo at 30 mg/kg (Zika virus [6])
1 | Ic1ccc(-c2ncc(OCCC3CCNCC3)nc2-c2ccc(I)cc2)cc1 | 10200 nM | 1800 nM | 4700 nM | – | – | – | – | – | –
2 | Brc1ccc(-c2ncc(OCC3CCNCC3)nc2-c2ccc(Br)cc2)cc1 | 35000 nM | > 50000 nM | 21700 nM | > 10 µM | – | – | – | – | –
3 | NCc1ccc(-c2ncc(OCC3CCNCC3)nc2-c2ccc(O)cc2)cc1 | – | – | – | > 10 µM | inactive | – | – | – | –
4 | NCc1ccc(-c2ncc(OCC3CCNCC3)nc2-c2ccc(C3CCOCC3)nc2)cc1 | – | – | 1000 nM | 3 µM | – | Non-Toxic | Non-Toxic | – | –
5 | Cc1cc(CN)ccc1-c1ncc(OCC2CCNCC2)nc1-c1ccc(CN)cc1C | 6300 nM | 3600 nM | 2100 nM | – | – | – | – | – | –
6 | CNCc1ccc(-c2ncc(OCC3CCNCC3)nc2-c2ccc(-c3ccoc3)cc2)cc1 | 730 nM | 870 nM | – | 1.2 µM | – | – | – | – | –
7 | NCc1ccc(-c2ncc(OCC3CCNCC3)nc2-c2ccc(C3CCOCC3)cc2)cc1 | 2400 nM | 820 nM | 130 nM | 0.6 µM | – | Non-Toxic | Non-Toxic | – | –
8 | NCc1ccc(-c2ccc(NCC3CCNCC3)nc2-c2ccc(-c3ccoc3)cc2)cc1 | 860 nM | 1300 nM | 790 nM | 1.2 µM | – | – | – | – | –
9 | NCc1ccc(-c2cc(CNCC3CCNCC3)sc2-c2ccc(CN)cc2)cc1 | – | > 50000 nM | 10700 nM | – | – | – | – | – | –
10 | CC(Oc1cnc(-c2ccc(CN)cc2)c(-c2ccc(-c3ccoc3)cc2)n1)C1CCNCC1 (racemic) | – | – | 240 nM | 1.2 µM | – | – | – | – | –
11 | CC(C)(C)C(=O)OCc1ccc(-c2ncc(OCC3CCNCC3)nc2-c2ccc(COC(=O)C(C)(C)C)cc2)cc1 | 13400 nM | 20000 nM | 9800 nM | – | – | – | – | – | –
12 | NCc1ccc(-c2ncc(OCC3CCNCC3)nc2-c2ccc(-c3ccncc3)cc2)cc1 | > 50000 nM | > 50000 nM | 26500 nM | – | – | – | – | – | –
13 | NC(=O)c1ccc(-c2ncc(OCC3CCNCC3)nc2-c2ccc(-c3ccoc3)cc2)cc1 | 980 nM | 1340 nM | 1100 nM | 2.5 µM | – | – | – | – | –
14 | NCc1ccc(-c2ncc(OCC3CCNCC3)nc2-c2ccc(Oc3ccccc3)cc2)cc1 | > 50000 nM | > 50000 nM | 32600 nM | – | – | – | – | – | –
15 | NCc1ccc(-c2ncc(NCC3CCNCC3)nc2-c2ccc(-c3ccoc3)cc2)cc1 | 290 nM | 510 nM | 400 nM | 1.2 µM | – | – | – | – | –
16 | CC(C)(C)c1ccc(-c2ncc(OCC3CCNCC3)nc2-c2ccc(C(C)(C)C)cc2)cc1 | 8400 nM | 9500 nM | 3100 nM | 5 µM | – | – | – | – | –
17 | NCc1ccc(-c2ncc(OCC3CCNCC3)nc2-c2ccc3[nH]ccc3c2)cc1 | 640 nM | 930 nM | – | 2.5 µM | – | – | – | – | –
18 | c1cc(-c2ccc(-c3ncc(OCC4CCNCC4)nc3-c3ccc(-c4ccsc4)cc3)cc2)cs1 | 3600 nM | 6600 nM | 1400 nM | – | – | – | – | – | –
19 | NCc1ccc(-c2ncc(OCC3CCNCC3)nc2-c2ccc(-c3ccoc3)cc2)cc1 | 590 nM | 780 nM | – | 0.3 µM | – | – | – | 96% | 98%
20 | ONCc1ccc(-c2ncc(OCCC3CCNCC3)nc2-c2ccc(CNO)cc2)cc1 | 3800 nM | 3200 nM | 1600 nM | – | – | – | – | – | –
21 | NCc1ccc(-c2ncc(OCC3CCNCC3)nc2-c2ccc(-c3cn[nH]c3)cc2)cc1 | 210 nM | – | 760 nM | 2.5 µM | – | – | – | – | –
22 | NCc1ccc(-c2nc(OCC3CCNCC3)cnc2-c2ccc(-c3ccoc3)cc2)cc1 | – | – | 680 nM | 1.2 µM | – | – | – | – | –
23 | COc1cc(-c2nc(OCC3CCNCC3)cnc2-c2ccc(CN)cc2)ccc1-c1ccoc1 | – | – | 8000 nM | – | – | Non-Toxic | Non-Toxic | – | –

Source: ChEMBL document CHEMBL4811233, “Synthesis, Structure-Activity Relationships, and Antiviral Activity of Allosteric Inhibitors of Flavivirus NS2B-NS3 Protease” (J Med Chem, 2021)
